ChEMBL document CHEMBL2321801, “Induction of ABCA1 and ABCG1 expression by the liver X receptor modulator cineole in macrophages” (Bioorg Med Chem Lett, 2013)
One block for each molecule: values may come before it. Calls of active or inactive are those of the source. The calls are words filed in the database; no cut-off is given here.

Experiments:
[1] = system: HepG2; experiment: Downregulation of SCD-1 mRNA expression in human HepG2 cells at 50 to 100 microM by qPCR; format: functional
In short: (§1)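 Cells were preincubated 24 h in DMEM, then exposed 24 h to 50 or 100 µM (final) at 37 °C in 5% CO2. Vehicle was 1% DMSO, and each treatment was run at least in triplicate. Total RNA was extracted and transcripts were measured by qPCR relative to vehicle control, mean ± SE, n = 3.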

[2] = system: RAW264.7; experiment: Induction of cholesterol efflux genes in mouse RAW264.7 cells assessed as increase in LXRbeta mRNA expression measured at 100 microM by qPCR; format: functional; in short: as §1
[3] = system: HepG2; experiment: Downregulation of FAS protein expression in human HepG2 cells at 50 to 100 microM by immunoblotting; format: functional
In short: (§2)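 Cells were preincubated 24 h in DMEM, then treated 24 h with 50 or 100 µM alongside a 1% DMSO vehicle. They were lysed in ice-cold Tris-HCl pH 7.4/EDTA/NaCl/0.5% Triton X-100 buffer with protease inhibitors. 30 µg protein was run on 10% SDS-PAGE and transferred to nitrocellulose. Blots were probed with target antibodies, with α-tubulin as reference, n = 3.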

[4] = target: T1, Oxysterols receptor LXR-alpha (Homo sapiens) (UniProt Q13133); experiment: Agonist activity at LXRalpha (unknown origin) transfected in human CHO-K1 cells assessed as induction of transactivation at 50 to 200 microM by luciferase reporter gene transactivation assay relative to control; format: cell-based
T1 sequence (whole entry): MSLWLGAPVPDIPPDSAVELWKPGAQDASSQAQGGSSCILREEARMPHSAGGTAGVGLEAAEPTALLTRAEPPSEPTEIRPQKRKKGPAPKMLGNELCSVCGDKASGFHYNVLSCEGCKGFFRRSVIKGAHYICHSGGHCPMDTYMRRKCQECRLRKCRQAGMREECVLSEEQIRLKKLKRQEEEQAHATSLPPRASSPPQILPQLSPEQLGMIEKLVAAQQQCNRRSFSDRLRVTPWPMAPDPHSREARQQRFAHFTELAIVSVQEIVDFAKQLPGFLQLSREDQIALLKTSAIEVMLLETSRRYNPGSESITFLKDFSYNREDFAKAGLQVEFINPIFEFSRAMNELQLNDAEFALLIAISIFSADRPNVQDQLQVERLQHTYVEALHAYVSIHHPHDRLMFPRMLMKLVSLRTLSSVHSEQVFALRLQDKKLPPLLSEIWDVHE
In short: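 CHO-K1 cells in DMEM/F12 with 10% heat-inactivated FBS and 1% penicillin/streptomycin, co-transfected with pGL4.35 GAL4-UAS luciferase reporter, pSV-β-galactosidase and a human LXRα plasmid (pFN26A). After 24 h, cells were treated 24 h with 50, 100 or 200 µM. Firefly luciferase was normalized to β-galactosidase in the same lysate and expressed vs control, mean ± SE, n = 3.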

[5] = system: HepG2; experiment: Downregulation of FAS mRNA expression in human HepG2 cells at 50 to 100 microM by qPCR; format: functional; in short: as §1
[6] = system: RAW264.7; experiment: Induction of cholesterol efflux genes in mouse RAW264.7 cells assessed as increase in LXRalpha protein expression measured at 100 microM by immunoblotting; format: functional, cell-based; in short: as §2
[7] = system: RAW264.7; experiment: Induction of cholesterol efflux in mouse RAW264.7 cells assessed as reduction in cellular cholesterol level at 100 microM relative to control; format: functional; design: scale not given: the % may be the effect or the level left
[8] = system: RAW264.7; experiment: Induction of cholesterol efflux genes in mouse RAW264.7 cells assessed as increase in LXRbeta mRNA expression measured by qPCR; format: functional, cell-based; in short: as §1
[9] = target: Oxysterols receptor LXR-beta (Homo sapiens) (UniProt P55055); experiment: Agonist activity at LXRbeta (unknown origin) transfected in human CHO-K1 cells assessed as induction of transactivation by luciferase reporter gene transactivation assay relative to control
[10] = system: HepG2; experiment: Downregulation of SREBP-1c protein expression in human HepG2 cells at 50 to 100 microM by immunoblotting; format: functional; in short: as §2
[11] = system: HepG2; experiment: Reduction in lipid accumulation in human HepG2 cells at 100 microM by Oil Red O staining; format: functional, cell-based
[12] = target: Oxysterols receptor LXR-beta (Homo sapiens) (UniProt P55055); experiment: Agonist activity at LXRbeta (unknown origin) transfected in human CHO-K1 cells assessed as induction of transactivation at 100 microM by luciferase reporter gene transactivation assay relative to control
[13] = target: T2, Oxysterols receptor LXR-beta (Homo sapiens) (UniProt P55055); experiment: Induction of recruitment of D22 peptide to LXRbeta (unknown origin) by TR-FRET LXR-alpha co-activator assay
T2 sequence (whole entry): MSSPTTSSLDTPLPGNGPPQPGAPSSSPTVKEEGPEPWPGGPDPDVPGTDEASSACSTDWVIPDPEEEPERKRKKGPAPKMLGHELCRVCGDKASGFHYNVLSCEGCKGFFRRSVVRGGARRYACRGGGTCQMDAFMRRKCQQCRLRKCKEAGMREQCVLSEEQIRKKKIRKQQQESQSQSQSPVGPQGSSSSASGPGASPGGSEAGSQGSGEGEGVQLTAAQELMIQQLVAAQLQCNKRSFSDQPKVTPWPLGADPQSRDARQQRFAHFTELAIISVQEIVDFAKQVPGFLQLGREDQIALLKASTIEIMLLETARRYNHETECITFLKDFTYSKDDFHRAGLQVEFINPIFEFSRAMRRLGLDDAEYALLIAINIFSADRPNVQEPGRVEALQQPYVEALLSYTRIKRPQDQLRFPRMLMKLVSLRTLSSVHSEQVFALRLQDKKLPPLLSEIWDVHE

[14] = system: HepG2; experiment: Reduction in lipid accumulation in human HepG2 cells at 50 microM by Oil Red O staining; format: functional, cell-based
[15] = system: RAW264.7; experiment: Induction of cholesterol efflux genes in mouse RAW264.7 cells assessed as increase in LXRbeta protein expression measured at 100 microM by immunoblotting; format: functional, cell-based; in short: as §2
[16] = system: RAW264.7; experiment: Induction of cholesterol efflux genes in mouse RAW264.7 cells assessed as increase in LXRbeta mRNA expression measured at 50 microM by qPCR; format: functional; in short: as §1
[17] = system: RAW264.7; experiment: Induction of LXR-responsive genes in mouse RAW264.7 cells assessed as increase in Abca1 mRNA expression measured at 50 to 100 microM by qPCR; format: functional, cell-based; in short: as §1
[18] = target: Oxysterols receptor LXR-beta (Homo sapiens) (UniProt P55055); experiment: Agonist activity at LXRbeta (unknown origin) transfected in human CHO-K1 cells assessed as induction of transactivation at 200 microM by luciferase reporter gene transactivation assay relative to control
[19] = system: RAW264.7; experiment: Induction of LXR-responsive genes in mouse RAW264.7 cells assessed as increase in ABCA1 protein expression measured at 100 microM by immunoblotting; format: functional, cell-based; in short: as §2
[20] = target: Oxysterols receptor LXR-beta (Homo sapiens) (UniProt P55055); experiment: Agonist activity at LXRbeta (unknown origin) transfected in human CHO-K1 cells assessed as induction of transactivation at 50 microM by luciferase reporter gene transactivation assay relative to control
[21] = system: RAW264.7; experiment: Induction of LXR-responsive genes in mouse RAW264.7 cells assessed as increase in Abca1 mRNA expression measured at 50 to 100 microM by qPCR
[22] = target: T1, Oxysterols receptor LXR-alpha (Homo sapiens); experiment: Induction of recruitment of Trap220 peptide to LXRalpha (unknown origin) by TR-FRET LXR-alpha co-activator assay
In short: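 Cell-free LanthaScreen TR-FRET LXR-α co-activator recruitment assay, run per kit instructions, with T0901317 as reference agonist.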

[23] = system: RAW264.7; experiment: Induction of cholesterol efflux in mouse RAW264.7 cells assessed as reduction in cellular cholesterol level at 100 microM in presence of higher cholesterol relative to control; format: functional; design: scale not given: the % may be the effect or the level left
[24] = system: HepG2; experiment: Downregulation of SREBP-1c mRNA expression in human HepG2 cells at 50 to 100 microM by qPCR; format: functional; in short: as §1
[25] = system: RAW264.7; experiment: Induction of cholesterol efflux genes in mouse RAW264.7 cells assessed as increase in LXRalpha mRNA expression measured at 50 to 100 microM by qPCR; format: functional; in short: as §1
[26] = system: HepG2; experiment: Downregulation of LXRalpha mRNA expression in human HepG2 cells at 50 to 100 microM by qPCR; format: functional; in short: as §1
[27] = system: HepG2; experiment: Downregulation of LXRalpha protein expression in human HepG2 cells at 50 to 100 microM by immunoblotting; format: functional; in short: as §2
[28] = target: T3, Oxysterols receptor LXR-beta (Homo sapiens, UniProt P55055); experiment: Binding affinity to LXRbeta (unknown origin)
T3 sequence (P55055 whole entry): T2 sequence (whole entry)

[29] = target: T4, Oxysterols receptor LXR-alpha (Homo sapiens, UniProt Q13133); experiment: Binding affinity to LXRalpha (unknown origin)
T4 sequence (Q13133 whole entry): T1 sequence (whole entry)

[30] = system: HepG2; experiment: Reduction in lipid accumulation in human HepG2 cells at 1 microM by Oil Red O staining; format: functional, cell-based

Activity [4]: > 75% | Activity [9]: Dose-dependent effect | fold change (FC) [12]: 2 | Activity [13]: inactive | fold change (FC) [18]: 2.3 | fold change (FC) [20]: 1.4 | Activity [22]: inactive
SMILES: CC12CCC(CC1)C(C)(C)O2 [EUCALYPTOL]
inhibition (INH) [1]: 30% | Activity [2]: 50% | inhibition (INH) [3]: 50% | inhibition (INH) [5]: 24% | Activity [6]: Active | Activity [7]: 17% | Activity [8]: Dose-dependent effect | inhibition (INH) [10]: 25% | Activity [11]: Active | Activity [14]: Active | Activity [15]: Active | Activity [16]: 35% | Activity [17]: Active | Activity [19]: Active | Activity [21]: Active | Activity [23]: 17% | inhibition (INH) [24]: 25% | Activity [25]: 20% | inhibition (INH) [26]: 10% | inhibition (INH) [27]: 40%

Activity [13]: Dose-dependent effect | EC50 [28]: 10 nM | EC50 [29]: 320 nM | Activity [22]: Dose-dependent effect
SMILES: CCN(c1ccc(C(O)(C(F)(F)F)C(F)(F)F)cc1)S(=O)(=O)c1ccccc1
Activity [30]: inactive
